This is a sample that favours compounds with a hit; in the whole collection about 3.7% have one here.
KCNK3 inh = human KCNK3 channel inhibitors, primary screen, CHO cells, FluxOR thallium flux, B-score. Potassium channel subfamily K member 3 (Homo sapiens), O14649. FluxOR fluorescence; active compounds read low. B-score at 10 µM. hit rate 0.84% among 340,000. AID 602410, 2012;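 active = B-score under library mean minus 4 SD, starting fluorescence ratio at most library mean plus 5 SD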;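 also: more negative B-score means stronger inhibition of thallium flux through KCNK3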
hERG rescue = hERG rescue from dofetilide block, primary screen, cell-based, CHO-hERG, FluxOR thallium flux, dofetilide IC70; dofetilide IC70 present; activation (rescue from dofetilide block), less the hit threshold, % at 10 µM; hit rate 0.51% among 310,000; AID 1511, 2009;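 active = activation above the mean of controls blocked by dofetilide plus 5 SD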;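 also: thallium influx through hERG after potassium depolarization seen as dye fluorescence rise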
KCNQ1 pot = potentiators or activators of KCNQ1 channel, primary screen, cell-based, thallium flux, high-throughput; hit rate 0.35% among 310,000; Potassium voltage-gated channel subfamily KQT member 1 (Homo sapiens), P51787; AID 2648, 2010; CHO-K1 KCNQ1, thallium flux FluxOR fluorescence; active compounds read high; B-score at 10 µM;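 active = fluorescence ratio B-score, a plate-corrected score, at least three library SD, with initial intensity B-score within 5 SD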
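Test system: CHO-K1 cells stably expressing KCNQ1 / Medium: assay buffer / Also added: depolarizing K+/Tl+ stimulus, K2SO4 and Tl2SO4 each 12.5 mM in 5x stock / Incubation: 90 min dye loading and 20 min compound exposure, both at room temperature / Signal: thallium influx via FluxOR fluorescence, kinetic imaging / Evaluation: B score of baseline-normalized fluorescence ratio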
KCNK9 inh = KCNK9 potassium channel inhibitors, primary screen, HEK293 cells, thallium flux | Potassium channel subfamily K member 9 (Homo sapiens), Q9NPC2 | FluxOR thallium flux fluorescence; active compounds read low | B-score at 10 µM | hit rate 1.2% among 310,000 | AID 488922, 2010;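 active = ratio B-score over 3 SD below the library mean, with starting fluorescence within 5 SD of its mean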;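 also: negative B-score means less thallium flux so channel inhibition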
Target sequence (Q9NPC2 whole entry, looked up): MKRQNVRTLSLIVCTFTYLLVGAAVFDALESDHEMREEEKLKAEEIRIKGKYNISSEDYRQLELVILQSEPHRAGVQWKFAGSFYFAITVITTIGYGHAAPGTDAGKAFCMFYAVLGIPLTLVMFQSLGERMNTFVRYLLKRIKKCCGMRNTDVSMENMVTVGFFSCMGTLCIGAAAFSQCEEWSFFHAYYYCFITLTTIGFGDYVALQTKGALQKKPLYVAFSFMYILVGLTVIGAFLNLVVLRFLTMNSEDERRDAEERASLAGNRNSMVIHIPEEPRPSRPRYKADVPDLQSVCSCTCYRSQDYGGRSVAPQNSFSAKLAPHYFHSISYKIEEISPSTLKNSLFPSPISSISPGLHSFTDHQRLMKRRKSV
Kir21 block = inhibitors of mouse Kir2.1 inward-rectifier potassium channel. HEK293-Kir2.1, FluxOR thallium flux fluorescence; active compounds read low. hit rate 0.85% among 310,000. B-score at 10 µM. Inward rectifier potassium channel 2 (Mus musculus), P35561;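 active = fluorescence ratio B-score at or below minus 3 SD of library scores, with starting-brightness B-score within 2 SD, cut at about -4.2 in these data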;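 also: channel flux triggered by added potassium and thallium sulfate stimulus; B-score of peak minus minimum fluorescence over baseline after thallium stimulus; more negative B-score means stronger Kir2.1 block with less thallium influx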
KCNQ1 block = inhibitors of human KCNQ1 channel, primary screen, cell-based, thallium flux, high-throughput; CHO-K1 KCNQ1, FluxOR thallium flux fluorescence; active compounds read high; B-score at 10 µM; hit rate 1.3% among 310,000;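 active = compounds whose thallium flux B-score, printed positive for inhibition, exceeds three library SD while starting fluorescence stays within three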;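 also: channel opened by potassium depolarization with thallium stimulus after 20 min compound exposure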
KCNK9 inh conf = KCNK9 potassium channel inhibitors, confirmation, HEK293 cells, thallium flux, duplicate. shares compounds with KCNK9 inh. FluxOR thallium flux fluorescence. inhibition, % at 10 µM. hit rate 43% among 4,900. AID 492992, 2010;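 active = thallium signal inhibited by more than 5 SD of the compound-free buffer control wells, on both duplicate plates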;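 also: 0% = assay buffer control wells without compound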
Kir2-1 spec = mouse Kir2.1 channel inhibition, confirmation, selectivity assay for KCNK9 modulator project, cell-based, HEK293, thallium flux | shares compounds with KCNK9 inh | Kir2.1 cells, FluxOR thallium flux fluorescence | inhibition, % at 10 µM | hit rate 4% among 4,900 | AID 492993, 2010;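 active = thallium signal drop more than 5 SD beyond the mean of the no-compound control wells, seen in both duplicate plates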;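 also: signal is fluorescence rise after thallium addition divided by baseline fluorescence; plate controls were assay buffer only for no effect and full block by chlorpromazine control for full effect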
HEK293 Tl ctr = thallium flux in non-induced HEK293 cells, confirmation, counter-screen for KCNK9 inhibitor project, cell-based, second counter screen, non-induced KCNK9-HEK293; hit rate 40% among 4,900; inhibition, % at 10 µM; shares compounds with KCNK9 inh; FluxOR thallium flux; AID 492997, 2010;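 active = thallium signal drop beyond 5 SD of the untreated control mean, on both duplicate plates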;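 also: plate controls were buffer only IC0 wells for no effect and SID17386958 at its maximal inhibitory level for full effect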
An asterisk follows results filed as active; i = inactive; / = not tested or not shown.

SMILES	KCNK3 inh	hERG rescue	KCNQ1 pot	KCNK9 inh	Kir21 block	KCNQ1 block	KCNK9 inh conf	Kir2-1 spec	HEK293 Tl ctr
COCCOC(=O)C1=C(C)NC(C)=C(C(=O)OCCOC)C1/C=C/c1ccccc1OC	i	-7	i	i	-1.9	i	i	i	i
COc1ccc(NC(=O)CN(C)CCOc2ccc(Cl)cc2)cc1OC	i	-4	i	i	-1.3	i	/	/	/
N/C(COc1cccc(C(F)(F)F)c1)=N\NC(=O)c1cccnc1Oc1ccccc1	i	-9	i	i	0.1	i	/	/	/
CNC(=O)c1oc(-c2ccccc2)nc1C	i	-3	i	i	-1.5	i	/	/	/
CCCN(CC(=O)Nc1ccccc1C)C(=O)c1cnc(C)cn1	i	/	/	/	/	/	/	/	/
O=C(CCCl)N1CCCC2(CCCCC2)C1	i	-7	i	i	0.01	i	/	/	/
O=C(CSCc1ccc(Br)cc1)Nc1ccc(S(=O)(=O)N2CCOCC2)cc1	i	-8	i	i	-0.06	i	/	/	/
COc1ccccc1Cc1nc2ccccc2n1S(=O)(=O)c1ccc(Cl)cc1	i	-3	i	i	-0.2	i	/	/	/
COc1ccc(C(=O)C2CCCN(C(=O)c3ccc(C(C)=O)s3)C2)c(C)c1 (stereo not drawn)	i	-13	i	i	-0.01	i	i	i	i
CS(=O)(=O)N(CC(=O)N1CCN(c2ccccc2)CC1)c1ccc(Cl)c(C(F)(F)F)c1	i	-7	i	i	1.6	i	i	i	i
COc1cccc(Nc2nc(-c3cccs3)nc3ccccc23)c1	i	-10	i	i	0.73	i	/	/	/
C/C(CCC(C)C)=N\NS(=O)(=O)c1ccc(C)c([N+](=O)[O-])c1	i	-10	i	-8.9*	-0.57	i	64%*	i	41%*
CCC1=NN2C(=N)/C(=C\c3cccn3-c3ccc(C)c(C)c3)C(=O)N=C2S1	i	-14	i	i	3.1	i	/	/	/
Cc1ccccc1NC(=O)Cc1c[nH]c2ccccc12	i	-8	i	i	-0.62	i	/	/	/
O=C(Nc1ccc(-c2ccc3nncn3n2)cc1)c1ccc(Br)o1	i	-7	i	i	-1.5	i	/	/	/
Fc1cccc(-c2cc3nc4c(c(NCc5ccco5)n3n2)CCCC4)c1	i	-14	i	-10*	0.4	i	37%*	i	32%*
O=C1c2ccccc2NC(c2ccc(O)cc2)N1c1ccccc1 (stereo not drawn)	i	-8	i	i	0.19	i	/	/	/
COc1cc(CCC(N)c2cccc(O)c2)cc(OC)c1OC (stereo not drawn)	i	/	/	/	/	/	/	/	/
O=c1c2ccccc2nc(/C=C/c2cccnc2)n1CCc1ccccc1	i	-13	i	-9.3*	-0.72	i	i	i	27%*
COc1ccc(OC)c(NC(=O)COC(=O)/C=C/c2ccc(Cl)cc2)c1	i	-9	i	i	1.9	i	/	/	/
COc1cccc(N(CC(=O)N/N=C(\C)c2cccs2)S(C)(=O)=O)c1	i	-10	i	i	-0.83	i	/	/	/
Cc1cc(C)nc(SCC(=O)Nc2nc(-c3ccccc3)c(-c3ccccc3)o2)n1	i	-17	i	i	-0.05	i	/	/	/
CSc1ccccc1C(=O)C1CCCN(C(=O)c2cncs2)C1 (stereo not drawn)	i	-5	i	i	-1.9	i	/	/	/
COC(=O)C1=C(C(=O)OC)[C@@H]2N(Cc3ccccc3)c3ccccc3[C@@]23C[C@@H](C(=O)OC)N(C(=O)c2cc(C)oc2C)C3=N1	i	0	i	i	0.58	i	/	/	/
COC(=O)C1CN(C(=O)COc2cc(C)c(Cl)c(C)c2)c2ccccc2O1 (stereo not drawn)	i	-1	i	-9.9*	0.18	i	i	i	34%*
SMILES	KCNK3 inh	hERG rescue	KCNQ1 pot	KCNK9 inh	Kir21 block	KCNQ1 block	KCNK9 inh conf	Kir2-1 spec	HEK293 Tl ctr
Cc1cc(C)c2nc(Cl)c(CN(Cc3ccco3)C(=O)Nc3ccccc3C)cc2c1	i	-9	i	i	-0.04	i	i	i	i
CCC(Sc1ccccn1)C(=O)Nc1cccc([N+](=O)[O-])c1 (stereo not drawn)	i	-13	i	-8.6*	-1.5	i	30%*	i	26%*
Cc1ccccc1-c1nnc(SC(C)C(=O)NC2CCCC2)o1 (stereo not drawn)	i	/	/	/	/	/	/	/	/
O=c1c2ccccc2nc(N2CCN(c3ccccc3)CC2)n1Cc1ccccc1	i	-9	i	-13*	-1.2	i	62%*	i	40%*
CSc1ccccc1NC(=O)Cc1ccccc1	i	-13	i	i	-0.43	i	/	/	/
O=C(c1cnc(Cl)c(Cl)c1)N1CCC(Cc2ccccc2)CC1	i	-8	i	i	-0.05	i	i	i	i
CC1CCCC(=NNc2ccc3ccccc3n2)C1 (stereo not drawn)	i	/	/	/	/	/	/	/	/
C=CCOC(=O)Cn1cnc2c(sc3nc(C)cc(C)c32)c1=O	i	-10	i	i	1.6	i	/	/	/
COc1ccc(C(C)C)cc1S(=O)(=O)NC1CCCC1	i	-2	i	i	0.29	i	/	/	/
CCN(CC)c1nc(C)nc2c1cnn2CCc1ccccc1	i	-12	i	i	-2.1	i	i	i	i
